From PMC6054836 (Molecular Vision, 2018)
Like-named read-outs stand apart in the source and are kept apart here.

What was measured:
PKCβ1 = PKCβ1 (Homo sapiens, UniProt P05771); experiment: In vitro PKC inhibition assay; type: biochemical; details: read-out: IC50 PKCβ1; purified human recombinant PKCβ1, 30 min, room temperature
Summary of the method: (§1)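 Purified human recombinant PKC isoforms incubated at room temperature with ATP and isoform-specific substrates (25 to 400 nM) plus increasing concentrations of test compound (C8–C18 alkyl benzyl quaternary ammonium class). TR-FRET detection (LANCE or HTRF). Percent inhibition of control activity; IC50 and Hill coefficient from nonlinear Hill-equation fits of mean replicate values.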

PKCβ2 = PKCβ2 (Homo sapiens, UniProt P05771); experiment: In vitro PKC inhibition assay; type: biochemical; details: read-out: IC50 PKCβ2; purified human recombinant PKCβ2, 15 min, room temperature
Summary of the method: as §1

PKCα = PKCα (Homo sapiens, UniProt P17252); experiment: In vitro PKC inhibition assay; type: biochemical; details: read-out: IC50 PKCα; purified human recombinant PKCα, 15 min, room temperature
Summary of the method: as §1

PKCδ = PKCδ (Homo sapiens, UniProt Q05655); experiment: In vitro PKC inhibition assay; type: biochemical; details: read-out: IC50 PKCδ; purified human recombinant PKCδ, 30 min, room temperature
Summary of the method: as §1

PBMCs (LPS) = experiment: Marker secretion inhibition in LPS-stimulated PBMCs; type: cell-based; details: Homo sapiens, PBMC
Summary of the method: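 PBMCs were Ficoll-isolated from one donor's blood and cultured in RPMI 1640 with 10% heat-inactivated FBS, 2 mM glutamine and pen/strep at 37 °C, 5% CO2. Test compound was given in a 30-min preincubation, then in fresh medium with LPS for 24 h. IL-6, IL-8 and IL-12 in supernatant were measured by flow-cytometric bead array. Results are % inhibition versus stimulated cells, mean ± SEM of triplicates.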

Chain of PKCδ (Q05655 whole entry): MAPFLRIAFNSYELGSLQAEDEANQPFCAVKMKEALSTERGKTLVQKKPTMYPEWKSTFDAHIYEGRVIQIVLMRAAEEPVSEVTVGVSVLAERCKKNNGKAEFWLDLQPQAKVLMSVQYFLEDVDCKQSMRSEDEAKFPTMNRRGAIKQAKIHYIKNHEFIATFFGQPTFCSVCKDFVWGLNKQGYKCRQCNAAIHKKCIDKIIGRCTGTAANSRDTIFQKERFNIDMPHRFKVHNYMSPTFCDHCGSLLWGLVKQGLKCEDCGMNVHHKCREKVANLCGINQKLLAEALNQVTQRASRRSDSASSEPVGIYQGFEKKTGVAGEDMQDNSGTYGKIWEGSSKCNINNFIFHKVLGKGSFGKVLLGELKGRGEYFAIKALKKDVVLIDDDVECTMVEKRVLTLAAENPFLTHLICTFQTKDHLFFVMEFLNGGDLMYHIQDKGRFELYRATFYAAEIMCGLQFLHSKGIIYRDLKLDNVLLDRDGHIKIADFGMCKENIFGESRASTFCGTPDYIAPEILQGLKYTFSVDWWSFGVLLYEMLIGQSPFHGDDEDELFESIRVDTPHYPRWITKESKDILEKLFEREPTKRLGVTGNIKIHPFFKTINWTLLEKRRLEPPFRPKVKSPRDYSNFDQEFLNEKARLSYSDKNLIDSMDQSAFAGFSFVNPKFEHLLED
Chain of PKCβ2 (P05771 1-673 isoform P05771-2): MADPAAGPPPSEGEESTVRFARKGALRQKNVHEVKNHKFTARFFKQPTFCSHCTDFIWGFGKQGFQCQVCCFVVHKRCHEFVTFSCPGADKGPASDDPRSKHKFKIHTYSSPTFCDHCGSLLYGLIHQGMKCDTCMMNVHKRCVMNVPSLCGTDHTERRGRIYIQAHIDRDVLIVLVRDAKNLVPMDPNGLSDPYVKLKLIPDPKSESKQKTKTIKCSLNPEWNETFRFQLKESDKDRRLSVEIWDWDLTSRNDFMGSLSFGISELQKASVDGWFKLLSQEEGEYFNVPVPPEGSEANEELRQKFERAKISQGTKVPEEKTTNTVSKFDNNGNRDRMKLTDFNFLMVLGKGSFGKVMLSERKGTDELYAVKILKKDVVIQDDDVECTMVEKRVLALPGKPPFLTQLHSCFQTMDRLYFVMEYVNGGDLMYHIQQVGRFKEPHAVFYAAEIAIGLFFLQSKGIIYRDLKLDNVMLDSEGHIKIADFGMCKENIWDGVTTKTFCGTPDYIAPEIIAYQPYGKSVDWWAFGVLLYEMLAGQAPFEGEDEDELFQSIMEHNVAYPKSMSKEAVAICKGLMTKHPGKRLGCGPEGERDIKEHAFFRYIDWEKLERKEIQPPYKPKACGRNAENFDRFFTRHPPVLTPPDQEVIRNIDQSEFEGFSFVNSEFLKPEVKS
Chain of PKCβ1 (P05771 whole entry, canonical isoform): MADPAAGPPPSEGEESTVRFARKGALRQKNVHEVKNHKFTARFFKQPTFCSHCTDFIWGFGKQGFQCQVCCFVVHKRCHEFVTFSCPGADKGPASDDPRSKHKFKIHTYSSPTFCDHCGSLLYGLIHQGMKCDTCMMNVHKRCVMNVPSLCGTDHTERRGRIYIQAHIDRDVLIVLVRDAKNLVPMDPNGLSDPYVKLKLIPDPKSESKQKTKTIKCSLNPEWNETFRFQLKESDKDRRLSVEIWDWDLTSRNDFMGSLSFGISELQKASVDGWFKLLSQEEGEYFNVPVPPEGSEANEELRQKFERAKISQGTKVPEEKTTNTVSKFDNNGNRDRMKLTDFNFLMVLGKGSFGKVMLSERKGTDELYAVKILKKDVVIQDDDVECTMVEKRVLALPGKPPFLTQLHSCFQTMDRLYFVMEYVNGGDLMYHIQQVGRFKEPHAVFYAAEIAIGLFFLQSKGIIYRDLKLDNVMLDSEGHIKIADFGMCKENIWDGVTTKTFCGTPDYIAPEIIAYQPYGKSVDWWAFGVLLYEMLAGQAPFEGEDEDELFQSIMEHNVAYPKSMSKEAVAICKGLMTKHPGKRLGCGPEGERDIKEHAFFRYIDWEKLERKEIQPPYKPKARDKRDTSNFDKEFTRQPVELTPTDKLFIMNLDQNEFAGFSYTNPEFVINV

Compound	IC50 (PKCβ1) [µM]	IC50 (PKCβ2) [µM]	IC50 (PKCα) [µM]	IC50 (PKCδ) [µM]	inhibition at 0.1 µM (PBMCs (LPS); read-out: % of marker secretion inhibition, IL6) [%]	inhibition at 0.1 µM (PBMCs (LPS); read-out: % of marker secretion inhibition, IL8) [%]	inhibition at 0.1 µM (PBMCs (LPS); read-out: % of marker secretion inhibition, IL12) [%]	inhibition at 0.1 µM (PBMCs (LPS); read-out: % of marker secretion inhibition, TNFα) [%]
CCCCCCCCCCCCCC[N+](C)(C)Cc1ccccc1 [C14]	10.1	14.1	5.4	> 109				
C[C@@H]1C[C@H]2[C@@H]3CCC4=CC(=O)C=C[C@]4(C)[C@@]3(F)[C@@H](O)C[C@]2(C)[C@@]1(O)C(=O)CO [DXM, dexamethasone]					72 ± 1	68 ± 2	97 ± 1	85 ± 1
CCCCCCCCCCCCCCCC[N+](C)(C)Cc1ccccc1 [C16 (CKC), cetalkonium chloride]	> 101	> 101						

Continued, in another order:

IC50 (PKCβ1) [µM]	IC50 (PKCβ2) [µM]	IC50 (PKCα) [µM]	IC50 (PKCδ) [µM]	Compound	inhibition at 0.1 µM (PBMCs (LPS); read-out: % of marker secretion inhibition, IL6) [%]	inhibition at 0.1 µM (PBMCs (LPS); read-out: % of marker secretion inhibition, IL8) [%]	inhibition at 0.1 µM (PBMCs (LPS); read-out: % of marker secretion inhibition, IL12) [%]	inhibition at 0.1 µM (PBMCs (LPS); read-out: % of marker secretion inhibition, TNFα) [%]
74.6	39.3	11.7		CCCCCCCCCCCCCCCCCC[N+](C)(C)Cc1ccccc1 [C18]				
> 101	> 101	> 128	> 128	CCCCCCCCCC[N+](C)(C)Cc1ccccc1 [C10]				
58.8	58.8	22.6	> 118	CCCCCCCCCCCC[N+](C)(C)Cc1ccccc1 [C12]				
> 101	> 101	> 141		CCCCCCCC[N+](C)(C)Cc1ccccc1 [C8]				
